From ChEMBL document CHEMBL1153988 (J Med Chem, 2009) come the findings set out here.

Active and inactive are the calls of the source. The calls are words filed in the database; no cut-off is given here.

Data set [1] deals with Mus musculus. In words: Anticonvulsant activity in CF1 albino mouse assessed as protection against maximal electroshock-induced seizures at 100 mg/kg, ip after 0.5 hrs. Also noted: dose 100 mg/kg. It is filed as functional, organism-based. In outline: (§1)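 Adult male CF no. 1 albino mice (18-25 g). Test compound suspended in 0.5% methylcellulose and given intraperitoneally at 0.01 mL/g body weight. Maximal electroshock challenge at the stated time. Read-out is the number of animals protected over the number tested; neurotoxicity is scored in parallel.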
On the technique in general: The maximal electroshock test induces tonic seizures with an electrical stimulus.

Data set [2] deals with Mus musculus. The data set can be described thus: Anticonvulsant activity in CF1 albino mouse assessed as protection against scMet-induced seizures at 300 mg/kg, ip after 4 hrs. It is filed as functional, organism-based. Further details: dose 300 mg/kg. The procedure, abridged: (§2)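 Adult male CF no. 1 albino mice (18-25 g) dosed intraperitoneally with compound suspended in 0.5% methylcellulose (0.01 mL/g). Convulsant challenge given subcutaneously as a 0.85% pentylenetetrazol solution in 0.9% saline. Read-out is animals protected over animals tested, with neurotoxicity scored in parallel.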

The subject of data set [3] is Mus musculus. The data set can be described thus: Neurotoxicity in CF1 albino mouse at 30 mg/kg, ip after 4 hrs. Format: toxicity, organism-based. Further details: dose 30 mg/kg, route intraperitoneal. The following applies: in vivo. The procedure, abridged: (§3)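 Male CF no. 1 albino mice (18-25 g) received a single ip dose as a suspension in 0.5% methylcellulose. The read-out was the number of animals showing neurotoxicity (minimal motor impairment) over the number tested.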

In data set [4] the test system is Mus musculus. In words: Anticonvulsant activity in CF1 albino mouse assessed as protection against maximal electroshock-induced seizures at 300 mg/kg, ip after 0.5 hrs. Format: functional, organism-based. Further details: dose 300 mg/kg. The procedure, abridged: as §1
Data set [5] concerns Mus musculus. In words: Anticonvulsant activity in CF1 albino mouse assessed as protection against scMet-induced seizures at 100 mg/kg, ip after 4 hrs. Format: functional, organism-based. Also noted: dose 100 mg/kg. The procedure, abridged: as §2
For data set [6], the system named is Mus musculus. In words: Anticonvulsant activity in CF1 albino mouse assessed as protection against maximal electroshock-induced seizures at 300 mg/kg, ip after 4 hrs. Also noted: dose 300 mg/kg. Format: functional, organism-based. In outline: as §1
Data set [7] deals with Mus musculus. The data set can be described thus: Neurotoxicity in CF1 albino mouse at 100 mg/kg, ip after 4 hrs. The conditions noted are these: in vivo. It is filed as toxicity, organism-based. Further details: dose 100 mg/kg, route intraperitoneal. The procedure, abridged: as §3
The test system of data set [8] is Mus musculus. The data set can be described thus: Neurotoxicity in CF1 albino mouse at 300 mg/kg, ip after 4 hrs. The following applies: in vivo. Format: toxicity, organism-based. Further details: dose 300 mg/kg, route intraperitoneal. In outline:
as §3

Data set [9] concerns Rattus norvegicus. In words: Anticonvulsant activity in albino Sprague-Dawley rat assessed as protection against scMet-induced seizures at 50 mg/kg, po after 2 hrs. It is filed as functional. The procedure, abridged:
(§4)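 Male Sprague-Dawley albino rats (100-150 g) were given the compound orally as a suspension in 0.5% methylcellulose. Seizures were induced by subcutaneous pentylenetetrazol, dissolved in 0.9% saline as a 2.82% solution. The read-out was animals protected over animals tested.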

Data set [10] relates to Rattus norvegicus. The data set can be described thus: Anticonvulsant activity in albino Sprague-Dawley rat assessed as protection against scMet-induced seizures at 50 mg/kg, po after 1 hr. Format: functional. The procedure, abridged:
as §4

The subject of data set [11] is Mus musculus. The data set can be described thus: Neurotoxicity in CF1 albino mouse at 30 mg/kg, ip after 0.5 hrs. The conditions noted are these: in vivo. Further details: dose 30 mg/kg, route intraperitoneal. It is filed as toxicity, organism-based. The procedure, abridged: as §3
Data set [12] relates to Mus musculus. In words: Anticonvulsant activity in CF1 albino mouse assessed as protection against maximal electroshock-induced seizures at 30 mg/kg, ip after 4 hrs. It is filed as functional, organism-based. Also noted: dose 30 mg/kg. In outline:
as §1

For data set [13], the system named is Rattus norvegicus. In words: Anticonvulsant activity in albino Sprague-Dawley rat assessed as protection against maximal electroshock-induced seizures at 50 mg/kg, po after 2 hrs. It is filed as functional. The procedure, abridged:
(§5)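 Adult male Sprague-Dawley albino rats (100-150 g) dosed orally with compound suspended in 0.5% methylcellulose (0.04 mL per 10 g). Maximal electroshock challenge at the stated time. Protection is scored in 25% steps as the fraction of animals protected, with neurotoxicity recorded in parallel.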

Data set [14] relates to Mus musculus. In words: Neurotoxicity in CF1 albino mouse at 100 mg/kg, ip after 0.5 hrs. It is filed as toxicity, organism-based. Further details: dose 100 mg/kg, route intraperitoneal. The conditions noted are these: in vivo. In outline:
as §3

The test system of data set [15] is Rattus norvegicus. In words: Anticonvulsant activity in albino Sprague-Dawley rat assessed as protection against maximal electroshock-induced seizures at 50 mg/kg, po after 30 mins. It is filed as functional. The procedure, abridged:
as §5

In data set [16] the test system is Rattus norvegicus. The data set can be described thus: Neurotoxicity in albino Sprague-Dawley rat at 50 mg/kg, po. Format: toxicity, organism-based. Further details: dose 50 mg/kg, route oral. The conditions noted are these: in vivo. The procedure, abridged: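 Neurotoxicity was scored in male Sprague-Dawley albino rats (100-150 g) dosed orally with a suspension in 0.5% methylcellulose. The read-out was the fraction of animals showing neurotoxicity (minimal motor impairment).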

The subject of data set [17] is Mus musculus. In words: Anticonvulsant activity in CF1 albino mouse assessed as protection against scMet-induced seizures at 100 mg/kg, ip after 0.5 hrs. Format: functional, organism-based. Also noted: dose 100 mg/kg. In outline:
as §2

For data set [18], the system named is Rattus norvegicus. In words: Anticonvulsant activity in albino Sprague-Dawley rat assessed as protection against scMet-induced seizures at 50 mg/kg, po after 4 hrs. It is filed as functional. In outline: as §4
Data set [19] deals with Rattus norvegicus. The data set can be described thus: Anticonvulsant activity in albino Sprague-Dawley rat assessed as protection against maximal electroshock-induced seizures at 50 mg/kg, po after 15 mins. Format: functional. The procedure, abridged: as §5
Data set [20] relates to Mus musculus. In words: Anticonvulsant activity in CF1 albino mouse assessed as protection against scMet-induced seizures at 30 mg/kg, ip after 4 hrs. It is filed as functional, organism-based. Further details: dose 30 mg/kg. In outline: as §2
Data set [21] deals with Rattus norvegicus. The data set can be described thus: Anticonvulsant activity in albino Sprague-Dawley rat assessed as protection against maximal electroshock-induced seizures at 50 mg/kg, po after 1 hr. Format: functional. In outline:
as §5

The test system of data set [22] is Mus musculus. The data set can be described thus: Anticonvulsant activity in CF1 albino mouse assessed as protection against maximal electroshock-induced seizures at 100 mg/kg, ip after 4 hrs. Format: functional, organism-based. Also noted: dose 100 mg/kg. The procedure, abridged: as §1
Data set [23] deals with Mus musculus. The data set can be described thus: Anticonvulsant activity in CF1 albino mouse assessed as protection against scMet-induced seizures at 300 mg/kg, ip after 0.5 hrs. It is filed as functional, organism-based. Also noted: dose 300 mg/kg. In outline: as §2
For data set [24], the system named is Rattus norvegicus. The data set can be described thus: Anticonvulsant activity in albino Sprague-Dawley rat assessed as protection against maximal electroshock-induced seizures at 50 mg/kg, po after 4 hrs. Format: functional, organism-based. Also noted: dose 50 mg/kg. The procedure, abridged:
as §5

Data set [25] concerns Rattus norvegicus. The data set can be described thus: Anticonvulsant activity in albino Sprague-Dawley rat assessed as protection against scMet-induced seizures at 50 mg/kg, po after 15 mins. Format: functional. The procedure, abridged:
as §4

For data set [26], the system named is Rattus norvegicus. The data set can be described thus: Anticonvulsant activity in albino Sprague-Dawley rat assessed as protection against scMet-induced seizures at 50 mg/kg, po after 30 mins. Format: functional. In outline:
as §4

Data set [27] concerns Mus musculus. The data set can be described thus: Anticonvulsant activity in CF1 albino mouse assessed as protection against maximal electroshock-induced seizures at 30 mg/kg, ip after 0.5 hrs. It is filed as functional, organism-based. Also noted: dose 30 mg/kg. In outline: as §1
Data set [28] has as its system Mus musculus. The data set can be described thus: Anticonvulsant activity in CF1 albino mouse assessed as protection against scMet-induced seizures at 30 mg/kg, ip after 0.5 hrs. Also noted: dose 30 mg/kg. Format: functional, organism-based. In outline:
as §2

Data set [29] is filed under the species Rattus norvegicus. In words: Protective index, ratio of TD50 for albino Sprague-Dawley rat to ED50 for scMet-induced albino Sprague-Dawley rat seizure model. Format: functional. The procedure, abridged: (§6)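 Protective index is the rat TD50 (minimal motor impairment) divided by the ED50 in the MES or sc pentylenetetrazol test. Male Sprague-Dawley rats were dosed orally in 0.5% methylcellulose, and both values came from probit analysis.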

Data set [30] is filed under the species Rattus norvegicus. In words: Protective index, ratio of TD50 for albino Sprague-Dawley rat to ED50 for maximal electroshock-induced albino Sprague-Dawley rat seizure model. Format: functional. In outline:
as §6

Data set [31] deals with Mus musculus. In words: Anticonvulsant activity in ip dosed CF1 albino mouse assessed as protection against 32 mA current-induced seizure by 6Hz psychomotor seizure test. Format: functional. In outline: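 In the 6 Hz psychomotor seizure test, male CF no. 1 albino mice (18-25 g) received the compound ip in 0.5% methylcellulose. Stimulation was at 32 or 44 mA. Doses were varied to give 3-4 points between 0% and 100% protection, and ED50 with 95% confidence interval came from probit analysis.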

For `CC1(C)C(C)(C)C1(C)C(=O)O`, the Activity entry with Mus musculus [1] was “Non-toxic”; in the data set with Mus musculus [2] it was “Non-toxic”; in the data set with Mus musculus [3] it was “Non-toxic”; in the data set on Mus musculus [4], “Toxic”; in the data set with Mus musculus [5], “Non-toxic”; in the data set with Mus musculus [6] it was “Non-toxic”. Further, the Activity entry is “Non-toxic” in the data set on Mus musculus [7]; “Non-toxic” in the data set on Mus musculus [8]; “Non-toxic” with Mus musculus [11]; “Non-toxic” in the data set on Mus musculus [12]; “Non-toxic” with Mus musculus [14]; “Not Active” with Rattus norvegicus [16]. Moreover, the Activity result in the data set on Mus musculus [17] is “Non-toxic”; with Rattus norvegicus [18] it was 25%; in the data set with Mus musculus [20] it was “Non-toxic”; in the data set with Mus musculus [22], “Non-toxic”; in the data set on Mus musculus [23] it was “Non-toxic”; in the data set on Mus musculus [27], “Non-toxic”. Further, in the data set on Mus musculus [28], the Activity entry was “Non-toxic”. Also, the result in the data set with Rattus norvegicus [9], in the data set on Rattus norvegicus [10], with Rattus norvegicus [13], in the data set with Rattus norvegicus [15], in the data set on Rattus norvegicus [19] and with Rattus norvegicus [21] was inactive. The outcome in the data set on Rattus norvegicus [24], in the data set on Rattus norvegicus [25] and in the data set on Rattus norvegicus [26] was inactive.
As for `CC1(C)C(C(=O)NC(N)=O)C1(C)C` [2,2,3,3-TETRAMETHYLCYCLOPROPANECARBONYLUREA], the results for the PI in the data set listed under Rattus norvegicus [29] and in the data set filed under Rattus norvegicus [30] were 5.9 and 18.5, respectively.
As usually defined, the ED50 is the dose at which the effect has come halfway, by size or by number of responders. As for `CC[C@H](C(N)=O)N1CCCC1=O`, the ED50 in the data set with Mus musculus [31] was determined as 19 mg/kg.
